Data published in ChEMBL document CHEMBL1158573, “Cytotoxic and NF-kappaB inhibitory constituents of Artocarpus rigida” (J Nat Prod, 2010).
Activity calls are given as the source filed them. The rule behind the calls is not given here.

Key:
[1] = test system: HT-29; experiment: Cytotoxicity against human HT-29 cells after 3 days by SRB assay; format: functional; conditions: for EC50: HT-29, 72 h, read-out: ED50 (the source's name)
Method in brief: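 HT-29 colon cancer cells, trypsinized and seeded in 96-well plates, treated with compounds in DMSO (DMSO as negative control). Incubated 3 days at 37 °C, 5% CO2, then fixed, 30 min at room temperature, washed, dried overnight, stained with sulforhodamine B. Dye solubilized in tris-base buffer, absorbance read at 515 nm. Cytotoxicity calculated versus DMSO control, reported as ED50 (μM). Paclitaxel as positive control.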

[2] = target: T1, Nuclear factor NF-kappa-B p105 subunit (Homo sapiens) (UniProt P19838); experiment: Inhibition of NFkappa p50 isolated from nuclear extract of human HeLa cells assessed as blockade of binding to biotinylated consesus sequence by chemiluminescence assay; format: cell-free
T1 sequence (whole entry): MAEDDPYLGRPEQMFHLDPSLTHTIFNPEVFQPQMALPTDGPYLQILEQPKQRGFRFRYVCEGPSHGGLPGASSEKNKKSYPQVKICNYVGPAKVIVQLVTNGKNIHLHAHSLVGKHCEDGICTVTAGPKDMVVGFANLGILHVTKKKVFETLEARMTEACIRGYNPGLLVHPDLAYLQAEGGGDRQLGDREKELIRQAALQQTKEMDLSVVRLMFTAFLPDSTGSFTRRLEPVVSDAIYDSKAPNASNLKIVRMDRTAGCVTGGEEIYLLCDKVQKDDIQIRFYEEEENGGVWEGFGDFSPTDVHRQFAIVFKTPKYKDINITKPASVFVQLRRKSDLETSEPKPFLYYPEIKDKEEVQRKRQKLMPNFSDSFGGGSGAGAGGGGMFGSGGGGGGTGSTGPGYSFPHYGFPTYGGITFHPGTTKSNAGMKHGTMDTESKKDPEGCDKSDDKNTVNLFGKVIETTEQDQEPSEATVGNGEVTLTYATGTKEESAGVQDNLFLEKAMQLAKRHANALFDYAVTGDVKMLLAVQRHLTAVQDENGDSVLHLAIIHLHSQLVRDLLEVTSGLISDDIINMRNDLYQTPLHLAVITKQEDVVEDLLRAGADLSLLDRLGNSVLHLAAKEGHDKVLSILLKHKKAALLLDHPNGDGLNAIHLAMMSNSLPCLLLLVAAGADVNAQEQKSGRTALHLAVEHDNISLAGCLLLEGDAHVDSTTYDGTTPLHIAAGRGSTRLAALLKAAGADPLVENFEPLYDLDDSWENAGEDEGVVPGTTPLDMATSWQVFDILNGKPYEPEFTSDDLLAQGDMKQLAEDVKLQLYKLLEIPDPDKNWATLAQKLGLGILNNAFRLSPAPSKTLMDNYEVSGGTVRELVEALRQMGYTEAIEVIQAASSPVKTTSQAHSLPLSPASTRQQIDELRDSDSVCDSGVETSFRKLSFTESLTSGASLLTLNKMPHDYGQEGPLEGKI
Method in brief: (§1)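 ELISA-format transcription factor assay. HeLa nuclear extract was treated with samples, and activated p50 or p65 bound to a biotinylated consensus sequence was detected by chemiluminescence on a plate reader. IC50 reported in μM.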

[3] = target: Transcription factor p65 (Homo sapiens) (UniProt Q04206); experiment: Inhibition of NFkappa p65 isolated from nuclear extract of human HeLa cells assessed as blockade of binding to biotinylated consesus sequence by chemiluminescence assay; format: cell-free; method in brief: as §1
Sequence of Transcription factor p65 (Homo sapiens) (Q04206 whole entry): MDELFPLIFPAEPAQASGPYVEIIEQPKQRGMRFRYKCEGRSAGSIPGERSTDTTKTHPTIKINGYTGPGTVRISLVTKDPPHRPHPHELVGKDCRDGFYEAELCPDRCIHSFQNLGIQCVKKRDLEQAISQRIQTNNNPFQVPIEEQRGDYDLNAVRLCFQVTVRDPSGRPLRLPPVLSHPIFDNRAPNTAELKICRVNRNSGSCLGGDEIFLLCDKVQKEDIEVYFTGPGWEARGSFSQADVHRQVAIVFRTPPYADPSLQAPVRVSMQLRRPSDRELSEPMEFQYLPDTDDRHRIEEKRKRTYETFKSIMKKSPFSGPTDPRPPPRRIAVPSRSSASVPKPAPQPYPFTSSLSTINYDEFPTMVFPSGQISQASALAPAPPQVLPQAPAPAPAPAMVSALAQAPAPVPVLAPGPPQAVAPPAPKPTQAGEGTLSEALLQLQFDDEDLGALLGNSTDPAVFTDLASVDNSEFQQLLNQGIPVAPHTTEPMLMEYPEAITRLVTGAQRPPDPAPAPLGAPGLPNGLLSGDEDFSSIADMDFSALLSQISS

Row | Structure (SMILES) | Activity [1] | Activity [2] | Activity [3] | EC50 [1] [µM]
1 | COc1cc(O)c2c(=O)c3cc4c5c(c(O)cc(O)c5c3oc2c1)OC4(C)C | inactive | inactive | inactive | –
2 | C[C@H]1[C@H](C)CC[C@]2(C(=O)O)CC[C@]3(C)C(=CC[C@@H]4[C@@]5(C)CC[C@H](O)C(C)(C)[C@@H]5CC[C@]43C)[C@H]12 | inactive | inactive | inactive | –
3 | CC(=O)O[C@H]1C(=O)[C@@]2(C)[C@H]([C@H](OC(=O)c3ccccc3)[C@]3(O)C[C@H](OC(=O)[C@H](O)[C@@H](NC(=O)c4ccccc4)c4ccccc4)C(C)=C1C3(C)C)[C@]1(OC(C)=O)CO[C@@H]1C[C@@H]2O [PACLITAXEL] | – | – | – | 0.0001
4 | C=C(C)c1cc2c(=O)c3c(O)c(CC=C(C)C)c(O)cc3oc2c2c(O)c3c(c(O)c12)OC(C)(C)C=C3 | inactive | inactive | inactive | –
5 | C=C(C)[C@@H]1CC[C@]2(C(=O)O)CC[C@]3(C)[C@H](CC[C@@H]4[C@@]5(C)CC[C@H](O)C(C)(C)[C@@H]5CC[C@]43C)[C@@H]12 | inactive | inactive | inactive | –
6 | CC1(C)C=Cc2cc3c(cc2O1)Oc1cc(O)ccc1C(O)=C3 [ARTORISTILBENE] | – | – | – | 10.7
7 | CC(C)=CCc1c(O)cc2oc3c(cc4c5c(c(O)c(CC=C(C)C)c(O)c53)OC4(C)C)c(=O)c2c1O | inactive | inactive | inactive | –
8 | C=C(C)c1cc2c(=O)c3c(O)c(CC=C(C)C)c(O)cc3oc2c2c1C(=O)C(O)=C(CC=C(C)C)C2=O [ARTORIGIDIN C] | – | – | – | > 10
9 | C=C(C)[C@H]1Cc2c(oc3c4c(cc(O)c3c2=O)OC(C)(C)C=C4)-c2c(O)cc(O)c(O)c21 [ARTOBILOXANTHONE] | – | – | – | > 10
